Source: ChEMBL document CHEMBL5058577, “EUbOPEN Chemogenomics Library 2 (Multiplex)” (2022)

Tested on: Fibroblast
Test: Multiplex assay against human fibroblast
Assay type: toxicity, cell-based
Summary of the method: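 Live cells were stained at seeding with Hoechst33342, BioTracker Green Microtubule Cytoskeleton Dye, MitoTracker Red and Annexin V Alexa Fluor 680, then imaged on a CQ1 microscope at 37°C and 5% CO2 after compound addition. CellPathfinder machine-learning gating split cells into Hoechst high-intensity objects or normal cells. Normal cells were split into healthy, pyknosed or fragmented nuclei, and pyknosed cells into mitotic or apoptotic. Tubulin, mitochondrial-mass and membrane-permeability phenotypes are per cents of healthy-nucleus cells.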

[1] = 12 h, 1 µM, compound concentration 1 uM, replicate 1
[2] = 12 h, 1 µM, compound concentration 1 uM, replicate 2
[3] = 12 h, 10 µM, compound concentration 10 uM, replicate 1
[4] = 12 h, 10 µM, compound concentration 10 uM, replicate 2
[5] = 24 h, 1 µM, compound concentration 1 uM, replicate 1
[6] = 24 h, 1 µM, compound concentration 1 uM, replicate 2
[7] = 24 h, 10 µM, compound concentration 10 uM, replicate 1
[8] = 24 h, 10 µM, compound concentration 10 uM, replicate 2
[9] = 48 h, 1 µM, compound concentration 1 uM, replicate 1
[10] = 48 h, 1 µM, compound concentration 1 uM, replicate 2
[11] = 48 h, 10 µM, compound concentration 10 uM, replicate 1
[12] = 48 h, 10 µM, compound concentration 10 uM, replicate 2

## CCc1cc2cc(NS(=O)(=O)c3ccc(C#N)cc3)ccc2n(CC)c1=O
[1]
  Population Apoptotic (%): 42%
  Population Fragmented Nuclei (%): 16%
  Population Healthy Nuclei (%): 64%
  Population Hoechst High Intensity Objects (%): 1%
  Population Membrane Permeable-Phenotype (%): 1%
  Population Mitochondria Different-Phenotype (%): 3%
  Population Mitotic Cells (%): 57%
  Population Normal (%): 98%
  Population Pyknosed Nuclei (%): 18%
  Population Tubulin-Different-Phenotype (%): 24%
  Total Cell Count: 157
[2]
  Population Fragmented Nuclei (%): 27%
  Population Healthy Nuclei (%): 40%
  Population Hoechst High Intensity Objects (%): 6%
  Population Membrane Permeable-Phenotype (%): 9%
  Population Mitochondria Different-Phenotype (%): 7%
  Population Normal (%): 93%
  Population Pyknosed Nuclei (%): 32%
  Population Tubulin-Different-Phenotype (%): 39%
  Total Cell Count: 173
[3]
  Population Apoptotic (%): 42%
  Population Fragmented Nuclei (%): 18%
  Population Healthy Nuclei (%): 54%
  Population Hoechst High Intensity Objects (%): 1%
  Population Membrane Permeable-Phenotype (%): 1%
  Population Mitochondria Different-Phenotype (%): 5%
  Population Mitotic Cells (%): 57%
  Population Normal (%): 98%
  Population Pyknosed Nuclei (%): 26%
  Population Tubulin-Different-Phenotype (%): 65%
  Total Cell Count: 133
[4]
  Population Apoptotic (%): 18%
  Population Fragmented Nuclei (%): 19%
  Population Healthy Nuclei (%): 43%
  Population Hoechst High Intensity Objects (%): 5%
  Population Membrane Permeable-Phenotype (%): 12%
  Population Mitochondria Different-Phenotype (%): 6%
  Population Mitotic Cells (%): 81%
  Population Normal (%): 94%
  Population Pyknosed Nuclei (%): 37%
  Population Tubulin-Different-Phenotype (%): 74%
  Total Cell Count: 153
[5]
  Population Apoptotic (%): 53%
  Population Fragmented Nuclei (%): 19%
  Population Healthy Nuclei (%): 63%
  Population Hoechst High Intensity Objects (%): 5%
  Population Membrane Permeable-Phenotype (%): 1%
  Population Mitochondria Different-Phenotype (%): 4%
  Population Mitotic Cells (%): 46%
  Population Normal (%): 94%
  Population Pyknosed Nuclei (%): 17%
  Population Tubulin-Different-Phenotype (%): 26%
  Total Cell Count: 157
[6]
  Population Apoptotic (%): 43%
  Population Fragmented Nuclei (%): 26%
  Population Healthy Nuclei (%): 48%
  Population Hoechst High Intensity Objects (%): 6%
  Population Membrane Permeable-Phenotype (%): 9%
  Population Mitochondria Different-Phenotype (%): 8%
  Population Mitotic Cells (%): 56%
  Population Normal (%): 93%
  Population Pyknosed Nuclei (%): 25%
  Population Tubulin-Different-Phenotype (%): 51%
  Total Cell Count: 164
[7]
  Population Apoptotic (%): 50%
  Population Fragmented Nuclei (%): 19%
  Population Healthy Nuclei (%): 58%
  Population Hoechst High Intensity Objects (%): 2%
  Population Membrane Permeable-Phenotype (%): 1%
  Population Mitochondria Different-Phenotype (%): 6%
  Population Mitotic Cells (%): 50%
  Population Normal (%): 97%
  Population Pyknosed Nuclei (%): 22%
  Population Tubulin-Different-Phenotype (%): 59%
  Total Cell Count: 130
[8]
  Population Apoptotic (%): 32%
  Population Fragmented Nuclei (%): 22%
  Population Healthy Nuclei (%): 38%
  Population Hoechst High Intensity Objects (%): 9%
  Population Membrane Permeable-Phenotype (%): 6%
  Population Mitochondria Different-Phenotype (%): 12%
  Population Mitotic Cells (%): 67%
  Population Normal (%): 90%
  Population Pyknosed Nuclei (%): 39%
  Population Tubulin-Different-Phenotype (%): 72%
  Total Cell Count: 145
[9]
  Population Apoptotic (%): 52%
  Population Fragmented Nuclei (%): 24%
  Population Healthy Nuclei (%): 59%
  Population Hoechst High Intensity Objects (%): 3%
  Population Membrane Permeable-Phenotype (%): 0%
  Population Mitochondria Different-Phenotype (%): 4%
  Population Mitotic Cells (%): 47%
  Population Normal (%): 96%
  Population Pyknosed Nuclei (%): 15%
  Population Tubulin-Different-Phenotype (%): 27%
  Total Cell Count: 150
[10]
  Population Apoptotic (%): 37%
  Population Fragmented Nuclei (%): 33%
  Population Healthy Nuclei (%): 50%
  Population Hoechst High Intensity Objects (%): 5%
  Population Membrane Permeable-Phenotype (%): 12%
  Population Mitochondria Different-Phenotype (%): 8%
  Population Mitotic Cells (%): 62%
  Population Normal (%): 94%
  Population Pyknosed Nuclei (%): 16%
  Population Tubulin-Different-Phenotype (%): 60%
  Total Cell Count: 156
[11]
  Population Apoptotic (%): 60%
  Population Fragmented Nuclei (%): 17%
  Population Healthy Nuclei (%): 62%
  Population Hoechst High Intensity Objects (%): 1%
  Population Membrane Permeable-Phenotype (%): 1%
  Population Mitochondria Different-Phenotype (%): 12%
  Population Mitotic Cells (%): 40%
  Population Normal (%): 98%
  Population Pyknosed Nuclei (%): 19%
  Population Tubulin-Different-Phenotype (%): 61%
  Total Cell Count: 129
[12]
  Population Fragmented Nuclei (%): 30%
  Population Healthy Nuclei (%): 48%
  Population Hoechst High Intensity Objects (%): 7%
  Population Membrane Permeable-Phenotype (%): 18%
  Population Mitochondria Different-Phenotype (%): 7%
  Population Mitotic Cells (%): 39%
  Population Normal (%): 92%
  Population Pyknosed Nuclei (%): 20%
  Population Tubulin-Different-Phenotype (%): 69%
  Total Cell Count: 145
